# Assay results taken from BindingDB's records for doi:10.1021/jm020875j (Boehringer Ingelheim Pharma, 2002).
# Molecular target: Sodium channel protein type 1/2/3 subunit alpha (Rattus norvegicus, UniProt P04774+P04775+P08104)
# Assay: Displacement of [3H]BTX from sodium channel of rat cerebral cortex synaptosomes
# How it was run: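 Synaptosomal membranes from rat cerebral cortex incubated 1 h at 37 °C with 1 nmol/L [3H]BTX-B in choline Cl/HEPES-Tris buffer pH 7.4 containing glucose, KCl and MgSO4, plus scorpion venom. Nonspecific binding defined with 100 μmol/L aconitine. Stopped by vacuum filtration through glass fiber and two buffer washes.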
row,SMILES,Ki
1,CO[C@@H](C)CN1CCC2(C)c3cccc(O)c3C[C@H]1C2(C)C,10 µM
2,COC(C)CN1CCC2(C)c3ccc(O)cc3C[C@@H]1C2(C)C (some centres undefined),> 10 µM
3,Cc1ccc(-c2nc(C)c(CN3CCN(C(c4ccccc4)c4ccccc4)CC3)[nH]2)cc1 [Lifarizine],0.259 µM
4,C[C@H](CN1CCC2(C)c3ccc(O)cc3C[C@H]1C2(C)C)OCc1ccccc1,1.23 µM
5,CO[C@H](C)CN1CCC2(C)c3cccc(O)c3C[C@H]1C2(C)C,10 µM
6,CO[C@H](C)CN1CCC2(C)c3cccc(O)c3C[C@@H]1C2(C)C,3.31 µM
7,C[C@@H](CN1CCC2(C)c3cccc(O)c3C[C@H]1C2(C)C)OCc1ccccc1,1.33 µM
8,CC12CCN(CCc3ccccc3)[C@@H](Cc3cc(O)ccc31)C2(C)C,1.29 µM
9,CO[C@@H](C)CN1CCC2(C)c3ccccc3C[C@@H]1C2(C)C,4.7 µM
10,C[C@@H](CN1CCC2(C)c3ccc(O)cc3C[C@H]1C2(C)C)Oc1ccccc1,1.53 µM
11,C[C@@H](CN1CCC2(C)c3ccc(O)cc3C[C@H]1C2(C)C)OCc1ccccc1,1.87 µM
12,C[C@@H](CN1CCC2(C)c3ccc(O)cc3C[C@@H]1C2(C)C)OCc1ccccc1,0.312 µM
13,CO[C@@H](C)CN1CCC2(C)c3cccc(O)c3C[C@@H]1C2(C)C,0.783 µM
14,C[C@@H](CN1CCC2(C)c3cccc(O)c3C[C@@H]1C2(C)C)OCC1CCCCC1,0.208 µM
15,C[C@@H](CN1CCC2(C)c3ccc(O)cc3C[C@@H]1C2(C)C)Oc1ccccc1,0.149 µM
16,C[C@H](CN1CCC2(C)c3ccc(O)cc3C[C@@H]1C2(C)C)OCc1ccccc1,0.382 µM
17,CC12CCN(CCc3ccccc3)[C@H](Cc3cc(O)ccc31)C2(C)C,1.06 µM
18,C[C@H](CN1CCC2(C)c3ccc(O)cc3C[C@@H]1C2(C)C)Oc1ccccc1,0.662 µM
19,COc1ccc2c(c1)[C@]13CCCC[C@@H]1[C@H](C2)N(C)CC3 [DEXTROMETHORPHAN],4.8 µM
20,C[C@H](CN1CCC2(C)c3cccc(O)c3C[C@@H]1C2(C)C)OCC1CCCCC1,0.241 µM
21,CN(c1nc2ccccc2s1)C1CCN(C[C@H](O)COc2ccc(F)c(F)c2)CC1,0.203 µM
22,C[C@H](CN1CCC2(C)c3ccc(O)cc3C[C@H]1C2(C)C)Oc1ccccc1,0.864 µM
23,CC1[C@H]2Cc3c(O)cccc3C1(C)CCN2C[C@@H](C)OCc1ccccc1 (some centres undefined),0.153 µM
24,C[C@H](CN1CCC2(C)c3cccc(O)c3C[C@H]1C2(C)C)OCc1ccccc1,1.49 µM
25,Cc1cccc(C)c1OC[C@@H](C)N,22.7 µM
26,CC(CN1CCC2(C)C[C@@H]1Cc1c(O)cccc12)OCc1ccccc1 (some centres undefined),0.047 µM
27,COC(C)CN1CCC2(C)c3c(O)cccc3C[C@@H]1C2(C)C (some centres undefined),8.99 µM
28,CC1[C@H]2Cc3c(O)cccc3C1(C)CCN2C[C@H](C)OCc1ccccc1 (some centres undefined),0.054 µM
29,COC(C)CN1CCC2(C)c3cc(O)ccc3C[C@@H]1C2(C)C (some centres undefined),6.01 µM
